In ChEMBL document CHEMBL3588757, “Structure-based design, synthesis and biological testing of piperazine-linked bis-epipodophyllotoxin etoposide analogs” (Bioorg Med Chem, 2015):
The source made the active and inactive calls. No cut-off for these calls is given here.

Experiments:
SK-OV-3 [1] = test: Cytotoxicity against human SKOV3 cells assessed as cell growth at 0.005 uM by SRB assay; format: functional; details: read-out: Activity
CHO [2] = test: Induction of apoptosis in CHO cells assessed as increase in sub-G0/G1 cell population at 1 uM after 49 hrs by propidium iodide staining based flow cytometry; format: functional; details: Cricetulus griseus
Procedure, shortened: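 CHO cells grown to confluence in α-MEM/10% FCS, serum-starved 48 h (0% FCS), then seeded at 2 × 10^5 cells/mL and repleted with 10% FCS. Continuously treated from repletion with 1 µM compound (10 µM etoposide, DMSO control) for various times. Propidium iodide DNA staining, flow cytometric phase distribution including sub-G0/G1.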

SF-295 = test: Cytotoxicity against human SF295 cells by SRB assay; format: functional
Procedure, shortened: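 NCI-60 panel screen; 5-dose testing giving GI50 per cell line, plus a single 10 µM one-dose test. Method details not given beyond the NCI screen.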

K562 [3] = test: Induction of apoptosis in human K562 cells assessed as increase in caspase 3/7 activity at 1 uM by luminescence analysis; format: functional, cell-based; details: TDE = time-dependent effect
Procedure, shortened: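 K562 cells at 2 × 10^5 cells/mL treated with vehicle or 1 µM compound for 24 or 48 h. Lysates assayed with a luminogenic DEVD-aminoluciferin caspase-3/7 substrate and read by luminescence. Four wells (eight for control); unpaired t-test vs control; repeated on two days.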

SNB-75 = test: Cytotoxicity against human SNB75 cells assessed as cell growth at 50 uM by SRB assay; format: functional; details: read-out: Activity
NCI-H522 = test: Cytotoxicity against human NCI-H522 cells assessed as cell growth at 5 uM by SRB assay; format: functional; details: read-out: Activity
K562 [4] = test: Induction of apoptosis in human K562 cells assessed as decrease in proportion of viable cells at 1 uM after 24 to 48 hrs by annexin V-FITC/propidium iodide staining based two-color fluorescence flow cytometry; format: functional, cell-based
Procedure, shortened: (§1)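 K562 cells (1 × 10^6/mL), untreated or given 1 µM compound (10 µM etoposide control) at 37 °C for 24 h or 48 h. Annexin V-FITC plus propidium iodide two-colour flow cytometry. Cells are scored as viable, apoptotic-only (annexin+/PI−), apoptotic/necrotic (annexin+/PI+) or necrotic.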

SN12C = test: Cytotoxicity against human SN12C cells assessed as cell growth at 50 uM by SRB assay; format: functional; details: read-out: Activity
OVCAR-8 = test: Cytotoxicity against human OVCAR8 cells assessed as cell growth at 0.5 uM by SRB assay; format: functional; details: read-out: Activity
COLO 205 = test: Cytotoxicity against human COLO205 cells assessed as cell growth at 0.5 uM by SRB assay; format: functional; details: read-out: Activity
K562 [5] = test: Induction of apoptosis in human K562 cells assessed as increase in proportion of apoptotic and apoptotic/necrotic cells at 1 uM after 24 to 48 hrs by annexin V-FITC/propidium iodide staining based two-color fluorescence flow cytometry; format: functional, cell-based; procedure, shortened: as §1
A549 = test: Cytotoxicity against human A549/ATCC cells assessed as cell growth at 5 uM by SRB assay; format: functional; details: read-out: Activity
[6] = target: DNA topoisomerase 2-alpha (Homo sapiens) (UniProt P11388); test: Inhibition of full-length human recombinant topoisomerase 2-alpha-mediated decatenation activity of kDNA at >10 uM by ethidium bromide based gel-assay
SK-OV-3 [7] = test: Cytotoxicity against human SKOV3 cells assessed as cell growth at 50 uM by SRB assay; format: functional; details: read-out: Activity
CHO [8] = test: Induction of cell cycle arrest in CHO cells assessed as accumulation at G2/M phase at 1 uM by propidium iodide staining based flow cytometry; format: functional; details: Cricetulus griseus
CAKI-1 = test: Cytotoxicity against human Caki1 cells assessed as cell growth at 0.005 uM by SRB assay; format: functional; details: read-out: Activity
T47D = test: Cytotoxicity against human T47D cells assessed as cell growth at 5 uM by SRB assay; format: functional; details: read-out: Activity
[9] = target: DNA topoisomerase 2-alpha (Homo sapiens) (UniProt P11388); test: Inhibition of full-length human recombinant topoisomerase 2-alpha assessed as conversion of […] DNA at 100 uM by ethidium bromide based gel-assay
SF-539 = test: Cytotoxicity against human SF539 cells assessed as cell growth at 50 uM by SRB assay; format: functional; details: read-out: Activity
[10] = read-out: LC50 (the source's name)
[11] = read-out: pLC50 (the source's name) (converted)

DNA topoisomerase 2-alpha (Homo sapiens), sequence (P11388 whole entry): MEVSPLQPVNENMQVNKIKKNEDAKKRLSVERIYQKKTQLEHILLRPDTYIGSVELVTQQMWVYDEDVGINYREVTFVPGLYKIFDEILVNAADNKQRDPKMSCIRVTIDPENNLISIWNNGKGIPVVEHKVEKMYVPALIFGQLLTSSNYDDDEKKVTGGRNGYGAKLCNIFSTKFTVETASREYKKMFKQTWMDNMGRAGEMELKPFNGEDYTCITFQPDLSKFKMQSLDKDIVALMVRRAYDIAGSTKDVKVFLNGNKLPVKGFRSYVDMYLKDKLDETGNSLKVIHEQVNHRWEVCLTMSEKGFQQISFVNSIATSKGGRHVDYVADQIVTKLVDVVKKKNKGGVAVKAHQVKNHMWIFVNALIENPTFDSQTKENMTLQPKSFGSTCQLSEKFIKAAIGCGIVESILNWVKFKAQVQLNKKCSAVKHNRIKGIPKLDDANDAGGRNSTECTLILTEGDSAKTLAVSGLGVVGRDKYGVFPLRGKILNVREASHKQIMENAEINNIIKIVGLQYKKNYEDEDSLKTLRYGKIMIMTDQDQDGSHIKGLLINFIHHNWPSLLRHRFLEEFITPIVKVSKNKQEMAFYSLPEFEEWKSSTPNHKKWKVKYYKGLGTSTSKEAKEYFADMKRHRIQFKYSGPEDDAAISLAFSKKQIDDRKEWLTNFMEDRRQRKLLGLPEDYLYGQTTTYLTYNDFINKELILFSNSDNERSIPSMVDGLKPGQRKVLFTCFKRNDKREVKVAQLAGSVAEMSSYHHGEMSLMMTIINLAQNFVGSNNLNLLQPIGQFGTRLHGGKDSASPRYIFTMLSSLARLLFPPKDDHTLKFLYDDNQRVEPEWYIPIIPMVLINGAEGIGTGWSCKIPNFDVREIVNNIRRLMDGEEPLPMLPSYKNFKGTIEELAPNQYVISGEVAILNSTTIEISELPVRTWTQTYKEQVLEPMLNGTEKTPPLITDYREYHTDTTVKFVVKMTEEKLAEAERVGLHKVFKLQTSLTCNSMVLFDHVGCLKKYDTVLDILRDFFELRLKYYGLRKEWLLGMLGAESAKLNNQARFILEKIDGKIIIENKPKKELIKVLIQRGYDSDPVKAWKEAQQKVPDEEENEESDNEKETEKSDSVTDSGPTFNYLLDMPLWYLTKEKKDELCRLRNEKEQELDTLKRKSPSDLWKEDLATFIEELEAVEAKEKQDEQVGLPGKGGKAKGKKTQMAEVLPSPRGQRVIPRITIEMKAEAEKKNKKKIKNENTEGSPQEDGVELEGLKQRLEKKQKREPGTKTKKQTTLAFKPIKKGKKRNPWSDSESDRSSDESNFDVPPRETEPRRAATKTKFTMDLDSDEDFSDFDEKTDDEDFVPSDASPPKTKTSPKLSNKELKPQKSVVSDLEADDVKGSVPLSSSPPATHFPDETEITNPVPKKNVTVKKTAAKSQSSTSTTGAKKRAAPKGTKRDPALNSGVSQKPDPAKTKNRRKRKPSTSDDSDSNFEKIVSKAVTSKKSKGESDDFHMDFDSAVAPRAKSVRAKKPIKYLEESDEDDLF

| Compound | growth at 0.005 µM (SK-OV-3 [1]) [%] | GI50 (SF-295; read-out: GI50) [µM] | CC50 (SF-295; [10]) [µM] | TGI (SF-295; read-out: TGI) [µM] | GI50 (SF-295; read-out: pGI50 (converted)) [µM] | CC50 (SF-295; [11]) [µM] | TGI (SF-295; read-out: pTGI (converted)) [µM] | growth at 50 µM (SNB-75) [%] | growth at 5 µM (NCI-H522) [%] | growth at 0.5 µM (OVCAR-8) [%] | growth at 0.5 µM (COLO 205) [%] | growth at 5 µM (A549) [%] | growth at 0.005 µM (CAKI-1) [%] | growth at 5 µM (T47D) [%] | also measured |
| --- | --- | --- | --- | --- | --- | --- | --- | --- | --- | --- | --- | --- | --- | --- | --- |
| COc1cc([C@@H]2c3cc4c(cc3[C@@H](NC(=O)CN3CCN(CCCCCCCCCCN5CCN(CC(=O)N[C@@H]6c7cc8c(cc7[C@@H](c7cc(OC)c(O)c(OC)c7)[C@H]7C(=O)OC[C@@H]76)OCO8)CC5)CC3)[C@H]3COC(=O)[C@H]23)OCO4)cc(OC)c1O | 98 | 0.894 | > 50 | 9.49 | 0.891 | > 50.1 | 9.55 | -26 | -54 | 51 | 72 | -29 | 93 | 16 | Activity (CHO [2]): Active; Activity (K562 [3]): tde; Activity (K562 [4]): Active; growth at 50 µM (SN12C): -44%; Activity (K562 [5]): Active; Inhibition of decatenation activity (qualitative) [6]: Active; growth at 50 µM (SK-OV-3 [7]): -100%; Activity (CHO [8]): Active; Inhibition (qualitative activity call) [9]: Active |
| COc1cc([C@@H]2c3cc4c(cc3[C@@H](NC(=O)CN3CCN(CCCCCCN5CCN(CC(=O)N[C@@H]6c7cc8c(cc7[C@@H](c7cc(OC)c(O)c(OC)c7)[C@H]7C(=O)OC[C@@H]76)OCO8)CC5)CC3)[C@H]3COC(=O)[C@H]23)OCO4)cc(OC)c1O | 104 | 4.92 | > 50 | > 50 | 4.9 | > 50.1 | > 50.1 | -31 | 51 | 111 | 60 | 35 | 89 | 31 | growth at 50 µM (SF-539): -38% |
